# Screening data deposited in PubChem BioAssay by several laboratories.
# HEK293 NFkB inh: inhibitors of PMA/ionomycin-induced NF-kB reporter, primary screen, antigen receptor NF-kB inhibitor project, cell-based, HEK-293 luciferase reporter, luminescence | AID 465, 2006 | HEK-293 NF-kB luciferase reporter | inhibition, % at 3 µM | 62,000 compounds, 0.21% hits;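 active = inhibition above the mean of all tested compounds plus 3 SD, cut at about 40% in these data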;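 note: 0% = stimulated DMSO wells and 100% = 10 µM reference inhibitor 5653914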
#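 Material: HEK-293 cells with stable firefly luciferase reporter driven by four HIV NF-kB elements / Also added: PMA plus ionomycin mix as NF-kB-activating stimulus / Compound dosing: 3 µM once, 0.30% DMSO / Times: 1 h pretreatment, 16 h stimulation, 37 °C / Signal: luminescence / Evaluation: per-plate % inhibition versus controls / Benchmarks: DMSO and 10 µM reference inhibitor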
# M1 antagonist: antagonists of rat M1 muscarinic receptor | AID 628, 2007 | Muscarinic acetylcholine receptor M1 (Rattus norvegicus), P08482 | B-score at 10 µM | 64,000 compounds, 3.4% hits | CHO-M1 cells, Fluo-4 calcium, ACh EC80 antagonist mode; active compounds read low;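 active = calcium fluorescence response, raw or row-and-column corrected B-score, differing from the plate sample mean either way at a set confidence level, mostly lower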
# Target sequence (P08482 whole entry, looked up): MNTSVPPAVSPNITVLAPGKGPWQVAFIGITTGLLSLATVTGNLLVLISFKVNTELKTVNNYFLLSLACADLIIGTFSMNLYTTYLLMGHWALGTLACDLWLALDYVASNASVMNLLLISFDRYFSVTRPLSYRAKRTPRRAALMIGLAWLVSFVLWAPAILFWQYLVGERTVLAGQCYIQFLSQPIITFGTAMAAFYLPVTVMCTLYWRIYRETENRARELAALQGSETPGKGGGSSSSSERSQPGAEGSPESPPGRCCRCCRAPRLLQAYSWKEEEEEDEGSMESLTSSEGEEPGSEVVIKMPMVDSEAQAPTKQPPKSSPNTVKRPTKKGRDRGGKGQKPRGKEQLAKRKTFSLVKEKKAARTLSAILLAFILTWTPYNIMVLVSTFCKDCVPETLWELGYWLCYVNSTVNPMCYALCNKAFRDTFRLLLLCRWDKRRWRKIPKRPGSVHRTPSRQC
# Her2 expr inh: inhibitors of Her2 protein expression, primary screen, SKBR-3 cells, AlphaScreen, 66K library | HER2 level % of control, % at 10 µM | SKBR-3 HER2 protein level, 18-24 h; active compounds read low | 65,000 compounds, 0.69% hits;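 active = HER2 level under 5% of the carrier-only control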;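 note: 100% = DMSO carrier and 0% = 500 nM PU-H71 HSP90 inhibitor; lower value means stronger loss of Her2 protein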
# Cdc25B block: inhibitors of Cdc25B phosphatase catalytic domain, primary screen, biochemical, OMFP fluorescence. M-phase inducer phosphatase 2 (Homo sapiens), P30305. recombinant Cdc25B, OMFP fluorescence Ex485/Em525. inhibition, %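 (compounds tested at 10 µM final in the well)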. 65,000 compounds, 0.1% hits; in the data active = inhibition above about 50%
# M1 ag: M1 muscarinic receptor agonists, primary screen, CHO-M1 cells, Fluo-4 calcium, agonist mode; 64,000 compounds, 3% hits; AID 626, 2007; B-score at 10 µM; Fluo-4 calcium fluorescence; active compounds read high; Muscarinic acetylcholine receptor M1;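 active = fluorescence rise, raw or as B-score row- and column-corrected plate score, outside the 99.7% band of its plate's samples, either direction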
# DUSP1 inh: MKP-1 phosphatase inhibitors, primary screen, biochemical, in vitro. recombinant MKP-1, OMFP hydrolysis fluorescence. inhibition, %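 (compounds tested at a single concentration somewhere between 10 and 100 µM)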. 65,000 compounds, 0.15% hits. AID 374, 2006;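 active = inhibition above about 50%, limit read from the data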;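 note: 0% = DMSO max control wells and 100% = wells with enzyme stopped by NaOH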
# * hit, by the source's call; ? = inconclusive; · = not tested or not shown. This is a sample that favours compounds with a hit; in the whole collection about 6.8% have one here.
SMILES,HEK293 NFkB inh,M1 antagonist,Her2 expr inh,Cdc25B block,M1 ag,DUSP1 inh
COc1ccc(N(C(=O)c2ccco2)S(=O)(=O)c2cc(OC)ccc2OC)cc1,6.3,1.9*,92.2,-9.9,0.0812,-1.9
O=C(CCN1C(=O)c2cccnc2C1=O)NC1CCCCCC1,23.8,0.438,-17.1*,1.6,0.218,-14.8
COc1ccc(Br)cc1C(=O)Nc1cccc(NC(=O)c2ccco2)c1,0.0,-0.165,105.1,-8.8,0.93,3.6
CC(C)(C)Nc1nc(NC(C)(C)C)nc(-n2ccnc2)n1,4.7,-0.279,92.9,-12.6,1.06,4.5
COc1ccccc1N1CCN(C(=O)c2oc3ccccc3c2C)CC1,16.0,-4.47*,136.5,-13.3,0.768,26.7
NC(=O)CSc1nnc(-c2ccc(S(=O)(=O)N3CCOCC3)cc2)n1Cc1ccccc1,7.3,2.34*,129.4,-5.7,-0.909,-11.5
COc1ccccc1C(=O)N1CCN(C(=O)c2ccncc2)CC1,-7.0,0.0325,77.0,-24.3,-0.564,2.5
CCOC(=O)c1c(C)n(C)c2ccc(OCC(O)CN3CCN(C)CC3)cc12 (configuration not stated),1.0,1.17,100.9,-6.6,1.1,-5.2
COc1ccc(/C(O)=C2/C(=O)C(=O)N(CCN(C)C)C2c2ccccc2)cc1Cl (configuration not stated),2.2,1.03*,95.3,-2.2,-0.805,7.5
CN1Cc2cc(C(=O)c3cc(Cl)cc(CSc4ncccn4)c3O)cnc2NC1=O,33.1,-0.752,68.9,5.3,-0.953,54.7*
CCCCn1nc(NC(=O)c2cccs2)c2cc3ccccc3nc21,-2.4,-0.198,145.5,-7.7,0.989,2.4
Cc1nn(Cc2c(Cl)cccc2Cl)c(C)c1NC(=O)c1cc(C(C)C)on1,44.4*,-0.937,29.1,-13.1,-2.06,?
COc1cc(N2CCCC2)c(OC)cc1/C=c1/sc2nc3ccccc3n2c1=O,·,0.266,117.5,8.9,13.4*,-24.9
O=c1oc2c3c4c(cc2cc1-c1nc2ccccc2[nH]1)CCCN4CCC3,-48.9,-15.3*,85.0,2.9,338*,1.1
CCCC(=O)Nc1cc(Cl)ccc1N1CCN(C(=O)CC)CC1,13.0,0.887,75.5,25.7,0.346,16.7
CCOc1ccc(C2C=C(c3ccccc3)Nc3nnnn32)cc1 (configuration not stated),-2.7,0.00516,98.2,2.9,0.507,-4.7
O=C(NCCC1=CCCCC1)C1CCN(S(=O)(=O)c2cccc3nsnc23)CC1,20.4,-0.161,147.2,-4.5,-0.177,-3.2
CCN(C(=O)CN1CCN(c2ccc(OC)cc2)CC1)c1c(N)n(Cc2ccccc2)c(=O)[nH]c1=O,8.2,1.41,41.2,-8.1,0.316,34.5
CCn1cc(C(=O)Nc2nncs2)c(=O)c2cc(F)c(N3CCN(C(=O)c4ccco4)CC3)cc21,19.7,-0.0143,74.8,-1.1,2.06,14.7
N#CCCN1CCN(S(=O)(=O)c2ccc(S(=O)(=O)N3CCOCC3)cc2)CC1,-2.0,0.31,79.6,-11.9,-0.207,16.1
CN1C(=O)C(C(=O)NC(C)(C)C)C2c3ccccc3OC13CCCCC23 (configuration not stated),23.8,-0.44,-29.9*,12.7,0.0923,8.2
CCOc1ccc(-c2nnn(CC(=O)c3cc(OC)ccc3OC)n2)cc1,20.9,-0.0752,-14.2*,6.4,0.000262,-8.9
NC1=NC(c2ccc(F)cc2)n2c(nc3ccccc32)N1 (configuration not stated),4.2,0.972,85.6,-0.5,0.835,-4.8
Cc1ccc(S(=O)(=O)N2CCC(C(=O)N3CCC[C@H]3C(=O)NCc3ccccc3)CC2)cc1,22.8,0.672,115.6,-4.4,-0.277,24.0
COc1ccc(NC(=O)NCc2ccccn2)cc1OC,17.8,-0.293,61.1,-3.8,-0.479,3.4
COc1ccc(NCc2nnc(SCC(=O)c3ccc(OC)cc3)n2C)cc1,21.6,-0.43,-43.0*,-1.7,-0.939,16.1
